Consider 15 compounds from PMC10682633 (Heliyon, 2023).

One assay concerns mushroom tyrosinase. Put plainly: Tyrosinase inhibitory assay. The following applies: for % inhibition at 50 μM: 50 μM compound, L-DOPA substrate; for IC50: read-out: IC50 (μM) ± RSD, L-DOPA substrate, means ± RSD. The format is biochemical.
A short description of assay [1]: Antioxidant activity, DPPH assay. The following applies: for % inhibition at 200 μM: 200 μM compound; for IC50: read-out: IC50(μM) ± RSD.
Assay [2] deals with tyrosinase. The note with it: tyrosinase inhibition; cited from earlier work.
For assay [3], the system named is tyrosinase. In words: Enzyme kinetic studies. The format is biochemical. The note with it: Lineweaver-Burk plot; L-DOPA 0-1.5 mM; inhibitor 5-80 μM. The essentials: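 Mushroom tyrosinase with L-DOPA as substrate, tested across several inhibitor concentrations. Reaction rates were plotted as 1/V against 1/[S] (Lineweaver–Burk double-reciprocal plot) to assign the inhibition type. Km was read from this plot.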

By % inhibition is commonly meant the share of the control response that was lost under treatment. Read a high % inhibition as a strong effect. Broadly, the IC50 is the concentration that inhibits the measured activity by half. On to `COc1ccc(C(Nc2ccccn2)c2oc(CO)cc(=O)c2O)cc1[N+](=O)[O-]` (stereo not drawn) [Compound 4i, 3-Hydroxy-6-(hydroxymethyl)-2-((4-methoxy-3-nitrophenyl)(pyridin-2-ylamino)methyl)-4H-pyran-4-one], for which, in the assay on mushroom tyrosinase, the “% inhibition at 50 μM” value was 56.57 ± 3.84% and the IC50 is 30.9 ± 4.13 µM. Also, in assay [1], the “% inhibition at 200 μM” value is reported as 64.24 ± 3.39% and the IC50 was 121 ± 10.4 µM.

On to `O=c1cc(CO)oc(C(Nc2ccccn2)c2ccccc2F)c1O` (stereo not drawn) [Compound 4b, 2-((2-Fluorophenyl)(pyridin-2-ylamino)methyl)-3-hydroxy-6-(hydroxymethyl)-4H-pyran-4-one], for which, in the assay on mushroom tyrosinase, the “% inhibition at 50 μM” value is given as 59.42 ± 5.71% and the concentration for half-maximal inhibition (IC50) came to 28.2 ± 3.63 µM. Moreover, the “% inhibition at 200 μM” value in assay [1] stood at 14.09 ± 4.10%.

As to `Cc1ccc(C(Nc2ccccn2)c2oc(CO)cc(=O)c2O)cc1` (stereo not drawn) [Compound 4k, 3-Hydroxy-6-(hydroxymethyl)-2-((pyridin-2-ylamino)(p-tolyl)methyl)-4H-pyran-4-one], in the assay with mushroom tyrosinase, the “% inhibition at 50 μM” value was 22.28 ± 4.52% and the IC50 was over 50 µM. Also, the “% inhibition at 200 μM” value in assay [1] was 26.96 ± 2.54%.

For the compound `COc1cccc(C(Nc2ccccn2)c2oc(CO)cc(=O)c2O)c1O` (stereo not drawn) [Compound 4l, 3-Hydroxy-2-((2-hydroxy-3-methoxyphenyl)(pyridin-2-ylamino)methyl)-6-(hydroxymethyl)-4H-pyran-4-one], in the assay on mushroom tyrosinase, the “% inhibition at 50 μM” value stood at 52.07 ± 5.27% and the IC50 turned out to be 37.1 ± 5.42 µM. Also, the “% inhibition at 200 μM” value in assay [1] is reported as 30.61 ± 5.76%.

Regarding `Cc1cccc(C(Nc2ccccn2)c2oc(CO)cc(=O)c2O)c1` (stereo not drawn) [Compound 4j, 3-Hydroxy-6-(hydroxymethyl)-2-((pyridin-2-ylamino)(m-tolyl)methyl)-4H-pyran-4-one], in the assay on mushroom tyrosinase (50 µM), the “% inhibition at 50 μM” value is given as 16.85 ± 3.14%. Further, the IC50 on mushroom tyrosinase is over 50 µM. In assay [1], the “% inhibition at 200 μM” value worked out at 17.90 ± 6.77%.

Turning to `O=c1cc(CO)oc(C(Nc2ccccn2)c2cccc(Br)c2)c1O` (stereo not drawn) [Compound 4g, 2-((3-Bromophenyl)(pyridin-2-ylamino)methyl)-3-hydroxy-6-(hydroxymethyl)-4H-pyran-4-one], the “% inhibition at 50 μM” value in the assay on mushroom tyrosinase is 33.71 ± 4.88%. The “% inhibition at 200 μM” value in assay [1] is reported as 18.44 ± 1.54%.

As for `O=c1cc(/C=C/c2cc(=O)c(O)co2)occ1O` [B, (E)-6,6'-(ethene-1,2-diyl)bis(3-hydroxy-4H-pyran-4-one)], the IC50 at tyrosinase [2] was 3.63 µM.

Turning to `O=c1cc(CO)oc(C(Nc2ccccn2)c2cccc(F)c2)c1O` (stereo not drawn) [Compound 4c, 2-((3-Fluorophenyl)(pyridin-2-ylamino)methyl)-3-hydroxy-6-(hydroxymethyl)-4H-pyran-4-one], the “% inhibition at 50 μM” value in the assay on mushroom tyrosinase is listed as 28.47 ± 1.59%. Moreover, in assay [1], the “% inhibition at 200 μM” value is 18.65 ± 3.05%.

Turning to `O=c1cc(CO)oc(C(Nc2ccccn2)c2ccccc2Cl)c1O` (stereo not drawn) [Compound 4d, 2-((2-Chlorophenyl)(pyridin-2-ylamino)methyl)-3-hydroxy-6-(hydroxymethyl)-4H-pyran-4-one], in the assay on mushroom tyrosinase, the “% inhibition at 50 μM” value was 60.35 ± 1.43% and the IC50 amounted to 22.4 ± 3.34 µM. Besides, the “% inhibition at 200 μM” value in assay [1] is 19.49 ± 3.98%.

Turning to `O=c1cc(CO)oc(C(Nc2ccccn2)c2cccc(Cl)c2)c1O` (stereo not drawn) [Compound 4e, 2-((3-Chlorophenyl)(pyridin-2-ylamino)methyl)-3-hydroxy-6-(hydroxymethyl)-4H-pyran-4-one], in the assay on mushroom tyrosinase, the “% inhibition at 50 μM” value is on record as 50.57 ± 2.65% and the IC50 came out at 44.7 ± 3.59 µM. In addition, the “% inhibition at 200 μM” value in assay [1] is given as 17.21 ± 4.01%.

For the compound `O=c1c(O)c(-c2ccc(O)c(O)c2)oc2cc(O)cc(O)c12` [Quercetin, reference compound], in assay [1], the IC50 was found to be 18.6 ± 2.19 µM.

Consider `O=c1cc(CO)oc(C(Nc2ccccn2)c2ccc(COc3ccccc3)cc2)c1O` (stereo not drawn) [Compound 4m, 3-Hydroxy-6-(hydroxymethyl)-2-((4-(phenoxymethyl)phenyl)(pyridin-2-ylamino)methyl)-4H-pyran-4-one], for which, in the assay on mushroom tyrosinase, the “% inhibition at 50 μM” value stood at 35.42 ± 2.43%. Moreover, in assay [1], the “% inhibition at 200 μM” value was found to be 23.30 ± 5.17%.

`O=c1cc(CO)oc(C(Nc2ccccn2)c2ccccc2)c1O` (stereo not drawn) [Compound 4a, 3-Hydroxy-6-(hydroxymethyl)-2-(phenyl(pyridin-2-ylamino)methyl)-4H-pyran-4-one]: the “% inhibition at 50 μM” value with mushroom tyrosinase is reported as 29.14 ± 2.86%. Besides, in assay [1], the “% inhibition at 200 μM” value was found to be 20.86 ± 4.41%.

Regarding `O=c1cc(CO)oc(C(Nc2ccccn2)c2cccc([N+](=O)[O-])c2)c1O` (stereo not drawn) [Compound 4h, 3-Hydroxy-6-(hydroxymethyl)-2-((3-nitrophenyl)(pyridin-2-ylamino)methyl)-4H-pyran-4-one], in the assay with mushroom tyrosinase, the “% inhibition at 50 μM” value came out at 74.85 ± 4.26% and the IC50 amounted to 20.4 ± 2.15 µM. Further, the “% inhibition at 200 μM” value in assay [1] (200 µM) is reported as 37.27 ± 5.42%. Besides, in the assay on tyrosinase [3], the Mode of inhibition result was “uncompetitive”.

In the case of `O=c1cc(CO)oc(C(Nc2ccccn2)c2ccccc2Br)c1O` (stereo not drawn) [Compound 4f, 2-((2-Bromophenyl)(pyridin-2-ylamino)methyl)-3-hydroxy-6-(hydroxymethyl)-4H-pyran-4-one], in the assay on mushroom tyrosinase, the “% inhibition at 50 μM” value is 60.85 ± 4.29% and the 50% inhibitory concentration (IC50) stood at 23.4 ± 4.19 µM. The “% inhibition at 200 μM” value in assay [1] amounted to 13.03 ± 2.86%.
